In ChEMBL document CHEMBL5058577, “EUbOPEN Chemogenomics Library 2 (Multiplex)” (2022):
Values joined by “and” are separate entries in the source; they are usually repeats but may differ in a detail not shown here. Equal values may be shown once.

Legend:
Type in all cases: toxicity, cell-based
[1] = tested on: HEK-293T; assay: Multiplex assay against HEK293T; details: human, 10 µM, compound concentration 10 uM
Outline: (§1)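 On a CQ1 microscope at 37°C and 5% CO2, live cells were imaged after compound addition. They had been stained at seeding with Hoechst33342, BioTracker Green Microtubule Cytoskeleton Dye, MitoTracker Red and Annexin V Alexa Fluor 680. CellPathfinder machine-learning gating assigned cells to Hoechst high-intensity objects or normal cells, normal cells to healthy, pyknosed or fragmented nuclei, and pyknosed cells to mitotic or apoptotic. Tubulin, mitochondrial-mass and membrane-permeability phenotypes are per cents of healthy-nucleus cells.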

[2] = tested on: Fibroblast; assay: Multiplex assay against human fibroblast; details: 10 µM, compound concentration 10 uM; outline: as §1
[3] = tested on: U2OS; assay: Multiplex assay against U2OS; details: human, 10 µM, compound concentration 10 uM; outline: as §1

CCC(=O)N1CCN(c2ccc(-n3c(=O)ccc4cnc5ccc(-c6cnc7ccccc7c6)cc5c43)cc2C(F)(F)F)CC1 [TORIN1]
Population Apoptotic (%) ([1]; 12 h, replicate 1): 71% and 67% | Population Healthy Nuclei (%) ([1]; 12 h, replicate 1): 76% and 71% | Population Membrane Permeable-Phenotype (%) ([1]; 12 h, replicate 1): 0% | Population Mitochondria Different-Phenotype (%) ([1]; 12 h, replicate 1): 78% and 76% | Population Normal (%) ([1]; 12 h, replicate 1): 88% | Population Tubulin-Different-Phenotype (%) ([1]; 12 h, replicate 1): 40% | Total Cell Count ([1]; 12 h, replicate 1): 373 and 299 | Population Apoptotic (%) ([1]; 12 h, replicate 2): 51% and 57% | Population Healthy Nuclei (%) ([1]; 12 h, replicate 2): 79% | Population Mitochondria Different-Phenotype (%) ([1]; 12 h, replicate 2): 87% | Population Mitotic Cells (%) ([1]; 12 h, replicate 2): 48% and 42% | Population Normal (%) ([1]; 12 h, replicate 2): 92% | Population Tubulin-Different-Phenotype (%) ([1]; 12 h, replicate 2): 37% | Total Cell Count ([1]; 12 h, replicate 2): 266 and 321 | Population Apoptotic (%) ([1]; 24 h, replicate 1): 45% | Population Healthy Nuclei (%) ([1]; 24 h, replicate 1): 75% and 74% | Population Membrane Permeable-Phenotype (%) ([1]; 24 h, replicate 1): 0% | Population Mitochondria Different-Phenotype (%) ([1]; 24 h, replicate 1): 75% and 81% | Population Mitotic Cells (%) ([1]; 24 h, replicate 1): 46% and 54% | Population Normal (%) ([1]; 24 h, replicate 1): 86% and 90% | Population Tubulin-Different-Phenotype (%) ([1]; 24 h, replicate 1): 43% and 44% | Total Cell Count ([1]; 24 h, replicate 1): 337 and 289 | Population Apoptotic (%) ([1]; 24 h, replicate 2): 44% and 58% | Population Mitochondria Different-Phenotype (%) ([1]; 24 h, replicate 2): 82% and 86% | Population Mitotic Cells (%) ([1]; 24 h, replicate 2): 55% and 41% | Population Normal (%) ([1]; 24 h, replicate 2): 77% and 71% | Population Tubulin-Different-Phenotype (%) ([1]; 24 h, replicate 2): 33% and 57% | Total Cell Count ([1]; 24 h, replicate 2): 225 and 283 | Population Apoptotic (%) ([1]; 48 h, replicate 1): 56% and 69% | Population Healthy Nuclei (%) ([1]; 48 h, replicate 1): 70% and 72% | Population Membrane Permeable-Phenotype (%) ([1]; 48 h, replicate 1): 0% | Population Mitochondria Different-Phenotype (%) ([1]; 48 h, replicate 1): 77% and 75% | Population Mitotic Cells (%) ([1]; 48 h, replicate 1): 43% | Population Normal (%) ([1]; 48 h, replicate 1): 73% and 80% | Population Tubulin-Different-Phenotype (%) ([1]; 48 h, replicate 1): 47% and 35% | Total Cell Count ([1]; 48 h, replicate 1): 292 and 275 | Population Apoptotic (%) ([1]; 48 h, replicate 2): 68% and 58% | Population Healthy Nuclei (%) ([1]; 48 h, replicate 2): 56% | Population Membrane Permeable-Phenotype (%) ([1]; 48 h, replicate 2): 1% | Population Mitochondria Different-Phenotype (%) ([1]; 48 h, replicate 2): 80% and 82% | Population Mitotic Cells (%) ([1]; 48 h, replicate 2): 41% | Population Normal (%) ([1]; 48 h, replicate 2): 38% and 36% | Population Tubulin-Different-Phenotype (%) ([1]; 48 h, replicate 2): 37% and 58% | Total Cell Count ([1]; 48 h, replicate 2): 235 and 234 | Population Healthy Nuclei (%) ([2]; 12 h, replicate 1): 60% and 61% | Population Mitotic Cells (%) ([2]; 12 h, replicate 1): 72% and 76% | Population Normal (%) ([2]; 12 h, replicate 1): 94% and 95% | Population Tubulin-Different-Phenotype (%) ([2]; 12 h, replicate 1): 62% and 53% | Total Cell Count ([2]; 12 h, replicate 1): 155 and 135 | Population Healthy Nuclei (%) ([2]; 12 h, replicate 2): 44% | Population Mitotic Cells (%) ([2]; 12 h, replicate 2): 65% and 66% | Population Normal (%) ([2]; 12 h, replicate 2): 90% | Population Tubulin-Different-Phenotype (%) ([2]; 12 h, replicate 2): 64% | Total Cell Count ([2]; 12 h, replicate 2): 131 and 150 | Population Healthy Nuclei (%) ([2]; 24 h, replicate 1): 64% | Population Mitotic Cells (%) ([2]; 24 h, replicate 1): 66% and 50% | Population Normal (%) ([2]; 24 h, replicate 1): 96% and 94% | Population Tubulin-Different-Phenotype (%) ([2]; 24 h, replicate 1): 62% and 48% | Total Cell Count ([2]; 24 h, replicate 1): 137 and 135 | Population Healthy Nuclei (%) ([2]; 24 h, replicate 2): 57% and 45% | Population Mitotic Cells (%) ([2]; 24 h, replicate 2): 56% and 77% | Population Normal (%) ([2]; 24 h, replicate 2): 93% and 95% | Population Tubulin-Different-Phenotype (%) ([2]; 24 h, replicate 2): 59% and 60% | Total Cell Count ([2]; 24 h, replicate 2): 128 and 150 | Population Healthy Nuclei (%) ([2]; 48 h, replicate 1): 72% and 71% | Population Mitotic Cells (%) ([2]; 48 h, replicate 1): 50% | Population Normal (%) ([2]; 48 h, replicate 1): 96% and 97% | Population Tubulin-Different-Phenotype (%) ([2]; 48 h, replicate 1): 67% and 54% | Total Cell Count ([2]; 48 h, replicate 1): 127 and 124 | Population Healthy Nuclei (%) ([2]; 48 h, replicate 2): 62% and 46% | Population Mitotic Cells (%) ([2]; 48 h, replicate 2): 46% | Population Normal (%) ([2]; 48 h, replicate 2): 95% and 98% | Population Tubulin-Different-Phenotype (%) ([2]; 48 h, replicate 2): 61% and 77% | Total Cell Count ([2]; 48 h, replicate 2): 136 and 147 | Population Apoptotic (%) ([3]; 12 h, replicate 1): 68% and 85% | Population Healthy Nuclei (%) ([3]; 12 h, replicate 1): 55% | Population Normal (%) ([3]; 12 h, replicate 1): 98% and 96% | Total Cell Count ([3]; 12 h, replicate 1): 288 and 258 | Population Apoptotic (%) ([3]; 12 h, replicate 2): 76% and 92% | Population Healthy Nuclei (%) ([3]; 12 h, replicate 2): 71% and 61% | Total Cell Count ([3]; 12 h, replicate 2): 109 and 101 | Population Apoptotic (%) ([3]; 24 h, replicate 1): 77% and 84% | Population Healthy Nuclei (%) ([3]; 24 h, replicate 1): 54% and 55% | Population Normal (%) ([3]; 24 h, replicate 1): 98% and 96% | Total Cell Count ([3]; 24 h, replicate 1): 287 and 256 | Population Apoptotic (%) ([3]; 24 h, replicate 2): 73% and 83% | Population Healthy Nuclei (%) ([3]; 24 h, replicate 2): 72% | Population Normal (%) ([3]; 24 h, replicate 2): 97% | Total Cell Count ([3]; 24 h, replicate 2): 115 and 106 | Population Apoptotic (%) ([3]; 48 h, replicate 1): 78% and 72% | Population Healthy Nuclei (%) ([3]; 48 h, replicate 1): 44% and 39% | Population Normal (%) ([3]; 48 h, replicate 1): 93% and 97% | Total Cell Count ([3]; 48 h, replicate 1): 300 and 270 | Population Apoptotic (%) ([3]; 48 h, replicate 2): 82% and 81% | Total Cell Count ([3]; 48 h, replicate 2): 147 and 123
